Results gathered from unrelated publications.
Protocols differ between the studies behind these lines.
Target: Serine/threonine-protein kinase 4 (STK4, Homo sapiens, UniProt Q13043)
Residues used in one study (Q13043 1-487): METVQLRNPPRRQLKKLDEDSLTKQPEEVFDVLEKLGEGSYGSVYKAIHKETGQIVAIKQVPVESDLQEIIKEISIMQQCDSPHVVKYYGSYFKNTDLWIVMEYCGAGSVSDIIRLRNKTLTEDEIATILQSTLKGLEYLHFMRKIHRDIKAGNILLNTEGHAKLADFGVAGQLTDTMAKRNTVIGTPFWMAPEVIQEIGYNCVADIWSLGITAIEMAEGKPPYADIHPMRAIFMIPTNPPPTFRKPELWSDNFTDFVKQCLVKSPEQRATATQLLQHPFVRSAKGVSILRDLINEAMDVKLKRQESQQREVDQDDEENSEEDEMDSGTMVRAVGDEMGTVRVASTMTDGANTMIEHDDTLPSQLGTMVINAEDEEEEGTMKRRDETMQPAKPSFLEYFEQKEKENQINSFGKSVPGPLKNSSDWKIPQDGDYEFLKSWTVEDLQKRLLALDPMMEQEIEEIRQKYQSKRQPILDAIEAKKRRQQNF

F[C@@H]1CCN(c2nccc(-c3cnn4ncccc34)n2)C1  remaining binding (binding; 1 µM): 91%
CNC(=O)c1ccc(Nc2ncc(C(F)(F)F)c(NCc3nccnc3N(C)S(C)(=O)=O)n2)cc1  remaining binding (cell-free assay; competition with immobilised ligand; 0.1 µM): 97%
C[C@@H]1CCN(c2nccc(-c3cnn4ncccc34)n2)C1  remaining binding (binding; 1 µM): 85%
O=C(c1ccc(Nc2ncc(Cl)c(-c3ccc(Cl)s3)n2)cc1)N1CCC(N2CCCC2)CC1  remaining binding (binding; competition with immobilised ligand; 1 µM): 90%
O=C(NCCCC1CCCCC1)c1ccc(CNC(=O)c2cnn(-c3ccccc3)c2C(F)(F)F)cc1  remaining binding (cell-free assay; competition with immobilised ligand; 0.1 µM): 100%
O=C(Nc1c[nH]nc1C(=O)NC1CCNCC1)c1cc(F)cc(F)c1  remaining binding (binding; competition with immobilised ligand; 1 µM): 100%
COc1cnc(Nc2cccc(S(N)(=O)=O)c2)nc1N1CCN(c2ccccc2)CC1  remaining binding (binding; competition with immobilised ligand; 1 µM): 100%
CCC(=O)N[C@H]1CC[C@@H](C(=O)N(C)c2ccc(-c3nc4ccccc4o3)cc2)C1  remaining binding (cell-free assay; competition with immobilised ligand; 1 µM): 100%
O=C(NCCCN1CCOCC1)c1ccc(Nc2ncc(Cl)c(-c3ccc(Cl)s3)n2)cc1  remaining binding (binding; competition with immobilised ligand; 1 µM): 90%
Cc1cnn2ncc(-c3ccnc(N(C)C)n3)c2c1  remaining binding (binding; 1 µM): 97%
CNC(=O)[C@@H]1CC[C@@H](n2c(-c3ccc4cnccc4c3)nc3ccc(C(=O)NCc4cccc(C(N)=O)c4)cc32)C1  remaining binding (binding; competition with immobilised ligand; 1 µM): 81%
CSc1cccnc1N1CCN(Cc2nc3ccccc3[nH]2)CC1  remaining binding (cell-free assay; competition with immobilised ligand; 1 µM): 85%
CN(CCCC(F)(F)F)c1nccc(-c2cnn3ncccc23)n1  remaining binding (binding; 1 µM): 89%
O=C(NCCCN1CCOCC1)c1ccc(Nc2nccc(-c3cc4ccccc4s3)n2)cc1  remaining binding (binding; competition with immobilised ligand; 1 µM): 100%
Cc1c[nH]c2nccc(Oc3c(F)cc(Nc4cc(Cl)nc(N)n4)cc3F)c12  remaining binding (cell-free assay; competition with immobilised ligand; 0.1 µM): 100%
Nc1ncc2c(n1)-c1c([nH]c3ccc(C#CC4CC4)cc13)CCCC2  remaining binding (binding; competition with immobilised ligand; 1 µM): 100%
N[C@H]1CCN(c2nccc(-c3cnn4ncccc34)n2)C1  remaining binding (binding; 1 µM): 100%
COc1cccc(CNC(=O)c2nc3scc(COCc4ccc(C(=O)O)cc4)c3c(=O)[nH]2)c1  remaining binding (cell-free assay; competition with immobilised ligand; 1 µM): 75%
COc1ccnn2ncc(-c3ccnc(N(C)C)n3)c12  remaining binding (binding; 1 µM): 100%
COc1ncc2cc3ccccc3nc2c1C#N  remaining binding (cell-free assay; competition with immobilised ligand; 5 µM): 96%
